The list is not random: actives were taken first. Their share in the collection is about 2.2%.
Myeloid diff MLP: myeloid differentiation induction; AID 624256; calls only at 10 µM; actives 1% (n = 360,000); ER-HoxA9 myeloid progenitors, lysozyme-GFP differentiation, flow cytometry;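 active means normalized GFP-positive differentiation at or above the plate's own cutoff, the solvent-only control mean plus 3 SD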;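 further: cells exposed to compound for four days before flow analysis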
Granule exo inh: blocks lytic granule exocytosis | TALL-104 LAMP-1 surface exposure, flow cytometry; cells stimulated with thapsigargin and PMA | inhibition, % at 10 µM | actives 0.66% (n = 360,000);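 active means inhibition above about 55%, limit read from the data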
HNF4A DNA FP: change in binding of human HNF4 alpha to DNA; actives 0.3% (n = 360,000); activity change, % at 10 µM; AID 1224865; HNF4a-FITC DNA binding, fluorescence polarization, 1 h; P41235; in the data active means activity change above about 30%, passing the limit was not always enough
Target sequence (P41235 whole entry, looked up): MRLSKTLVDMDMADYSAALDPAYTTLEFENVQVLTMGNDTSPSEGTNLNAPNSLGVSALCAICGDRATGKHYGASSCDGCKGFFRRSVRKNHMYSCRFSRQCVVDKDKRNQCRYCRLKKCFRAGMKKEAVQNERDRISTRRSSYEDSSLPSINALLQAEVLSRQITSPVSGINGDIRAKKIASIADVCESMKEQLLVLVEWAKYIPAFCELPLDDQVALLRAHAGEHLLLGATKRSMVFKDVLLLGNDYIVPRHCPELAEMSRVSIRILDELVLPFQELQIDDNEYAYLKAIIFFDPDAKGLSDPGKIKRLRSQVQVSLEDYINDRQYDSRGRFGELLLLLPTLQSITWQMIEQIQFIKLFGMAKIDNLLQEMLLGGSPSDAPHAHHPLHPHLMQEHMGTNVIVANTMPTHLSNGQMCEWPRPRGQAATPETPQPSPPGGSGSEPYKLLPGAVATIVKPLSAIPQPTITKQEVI
CSN deneddyl inh: inhibitors of human CSN-mediated cullin deneddylation; Q92905; Purified CSN, SCF-Nedd8-OG deneddylation, fluorescence polarization; inhibition, % at 12.5 µM; actives 0.38% (n = 360,000); AID 651999;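 active means pattern-corrected inhibition above about 35%, with an unprinted fluorescence ratio check between 0.5 and 1.5, limit read from the data, passing the limit was not always enough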;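 further: 0% = enzyme with substrate and 100% = substrate without enzyme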
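Assay system: HEK293T-derived human Csn5 enzyme; quantity: 0.24 nM enzyme; medium: Tris/NaCl/DTT buffer, pH 7.5; also added: substrate SCFSkp2-Nedd8OG, 10 nM; doses: 12.5 µM compound; schedule: 90 min reaction at room temperature; signal: FP; read-out: % inhibition of substrate cleavage by Csn5; benchmarks: substrate-only high control, full reaction low control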
Numbers without * were called inactive; i = inactive; ? = inconclusive; nt = no result given; + = active, no number.

SMILES	Myeloid diff MLP	Granule exo inh	HNF4A DNA FP	CSN deneddyl inh
COCCN=C1N[C@@H](c2ccc(Br)cc2)C(C(=O)OC)=C(C)N1Cc1ccccc1	+	8	-3	-2
COc1ccc(CNC(=O)CN(Cc2ccccc2)S(=O)(=O)c2ccc(Cl)cc2)cc1	i	2	-2	-3
COc1ccc(S(=O)(=O)N2CCCCC2)cc1NC(=O)C1CC1C (centres undefined)	i	2	0	-1
CCN(CC)CCC(=O)Nc1cccc2c1C(=O)c1ccccc1C2=O	?	56*	-100	-56
N#Cc1c(C(F)(F)F)cc(-c2ccco2)nc1SCc1ccncc1	+	3	13	25
CCCOc1ccc(/C=C2\SC(=S)N(CC3CCCO3)C2=O)cc1 (centres undefined)	i	6	-1	-7
O=C1C(=Cc2cccc(O)c2O)SC(=S)N1CCCN1CCOCC1	+	-2	3	11
CCOc1ccc(C(=O)NCC(=O)NCCCSc2ccccc2)cc1OCC	i	1	-1	3
Cc1oc(-c2ccc(Cl)cc2)nc1CN1CCC(C(=O)N2CCc3ccccc3C2)CC1	+	31	1	-2
COc1ccc(CNC(=O)CSc2ncn[nH]2)cc1OC	+	-11	-1	-1
Cc1ccc2c(C(=O)CN3CCC(C(N)=O)CC3)c(C)[nH]c2c1	i	-5	1	1
COc1cc(/C=C2/SC(=S)N(Cc3ccccc3)C2=O)ccc1OS(C)(=O)=O	i	-19	1	5
CCOc1cc(-c2nnc(NC(=O)C3=COCCO3)o2)cc(OCC)c1OCC	i	-10	-1	0
Cc1cc(/C=C2/SC(=S)N(c3cccc(C(F)(F)F)c3)C2=O)c(C)n1-c1cccnc1	+	4	64*	53*
CN1CCN(S(=O)(=O)NC[C@H]2O[C@@H](n3cnc4c(N)ncnc43)[C@H](O)[C@@H]2O)CC1	+	-1	-4	0
CCN(CC)C(=O)Cn1c(C)c(/C=C/c2cc[n+](C)cc2)c2ccccc21	+	5	158	99*
N#C/C(=C\Nc1ccccc1SC(F)(F)F)c1nc(-c2ccccc2)cs1	i	-4	3	-2
COc1ccc2[nH]c(=O)c(CN(C3CCCCC3)C(c3nnnn3Cc3ccco3)C(C)C)cc2c1 (centres undefined)	i	-2	54*	19
O=C(O)C(F)=C(c1ccccc1)c1ccccc1	i	-1	1	0
CC(C)CNC(=O)c1cc([N+](=O)[O-])ccc1N1CCCCC1	i	-7	0	0
COc1cc(NS(=O)(=O)c2ccc3c(c2)oc(=O)n3C)cc(OC)c1OC	+	-2	1	-1
Nc1ccc(S(=O)(=O)N2CCc3ccccc32)cc1	i	-12	85*	0
CCCN(CCC)c1ccc(/C=C/c2ccc3cc(OCC)ccc3n2)cc1	+	18	88	34
CCCCCCCNC(=O)c1cc(-c2ccncc2)nc2ccccc12	i	-7	2	0
COc1cccc(-n2cnnc2SCC(=O)NC2CC2)c1	i	-1	1	-3
SMILES	Myeloid diff MLP	Granule exo inh	HNF4A DNA FP	CSN deneddyl inh
O=C(COC(=O)CCCOc1ccccc1)NC1CCS(=O)(=O)C1 (centres undefined)	i	-1	-1	1
N#CC1(NC(=O)COC(=O)c2cc(O)c3ccccc3c2O)CCCCC1	+	61*	-1	3
O=C(COc1cccc2cccnc12)N/N=C/c1ccccc1O	i	-1	-2	3
Cc1nc(S/C(=C/c2ccc(-c3ccc(C(=O)O)cc3)o2)C(=O)O)n[nH]1	i	0	3	10
Brc1ccc(C=Nc2ccc(Nc3ccccc3)cc2)s1	+	3	0	2
COc1ccc(S(=O)(=O)N(C)C[C@H]2Oc3ccc(NS(=O)(=O)c4cccs4)cc3C(=O)N([C@H](C)CO)C[C@@H]2C)cc1	+	1	4	0
CCN1CCN(CCCNC(=O)c2ccc(/C=C3/Sc4ccccc4N(Cc4ccccc4F)C3=O)cc2)CC1	i	70*	6	3
CC(=O)Nc1ccc(S(=O)(=O)N[C@@H](C)C(=O)N2CCN(C/C=C/c3ccccc3)CC2)cc1	i	0	-1	-2
Cc1ccc(NCCN(C)C)c2c(=O)c3cc(O)ccc3sc12	?	44	52*	13
C#CC[N+](C)(C)CC#Cc1ccccc1	+	-2	1	-10

Screening results: PubChem, several laboratories
